Laboratory results as given in ChEMBL document CHEMBL2375268, “Design, synthesis and antiproliferative properties of some new 5-substituted-2-iminobenzimidazole derivatives” (Eur J Med Chem, 2013).

Legend:
HeLa = test: Antiproliferative activity against human HeLa cells after 24 hrs by MTS assay; type: functional, cell-based
Summary of the method: (§1)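 Compounds taken up in DMSO at 0.5 mg/ml stock, then diluted 1:10, 1:100, 1:1000 and 1:10 000. Cells exposed 24 h; cells in unmodified medium served as control. MTS added, 4 h at 37 °C in 5% CO2/95% air, absorbance read at 490 nm. Viability given as % of untreated control per concentration, mean of three independent assays. IC50 (cancer lines) or EC50 (Lep-3) derived from plotted curves.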

MDA-MB-231 = test: Antiproliferative activity against human MDA-MB-231 cells after 24 hrs by MTS assay; type: functional, cell-based; conditions: MDA-MB-231, 24 h; summary of the method: as §1
HepG2 = test: Antiproliferative activity against human HepG2 cells after 24 hrs by MTS assay; type: functional, cell-based; conditions: HepG2, 24 h; summary of the method: as §1
[1] = Antiproliferative activity against human LEP-3 cells after 24 hrs by MTS assay; type: cell-based; conditions: LEP-3, 24 h; summary of the method: as §1
HT-29 = test: Antiproliferative activity against human HT-29 cells after 24 hrs by MTS assay; type: functional, cell-based; conditions: HT-29, 24 h; summary of the method: as §1

SMILES | EC50 (HeLa) [nM] | EC50 (MDA-MB-231) [nM] | EC50 (HepG2) [nM] | EC50 [1] [nM] | EC50 (HT-29) [nM] | IC50 (HT-29) [nM] | IC50 (MDA-MB-231) [nM] | IC50 (HeLa) [nM] | IC50 (HepG2) [nM]
CCCCn1c(=N)n(CCCC)c2cc([N+](=O)[O-])ccc21 | 158 | 86 | 142 | 114 | 177 |  |  |  | 
N#CCCCCn1c(=N)n(CCCCC#N)c2cc(C(=O)c3ccccc3)ccc21 | 0.015 | 119 | 94.1 | 68 | 46.7 |  |  |  | 
CCOC(=O)Cn1c(=N)n(CC(=O)OCC)c2cc(C(=O)c3ccccc3)ccc21 |  | 0.28 | 70.1 | 73 |  | 0.64 |  |  | 
N=c1n(CC(=O)N/N=C/c2ccc3c(c2)OCO3)c2ccc(C(=O)c3ccccc3)cc2n1CC(=O)N/N=C/c1ccc2c(c1)OCO2 | 0.25 |  | 10.2 | 0.21 |  | 2.83 | 6.2 |  | 
N=c1n(CC(=O)N/N=C/c2ccc(F)cc2)c2ccc([N+](=O)[O-])cc2n1CC(=O)N/N=C/c1ccc(F)cc1 |  | 17 |  | 12.2 | 24.5 |  |  | 117 | 7.27
